Entries after “also recorded” stand apart in the source; their conditions may differ.
Experiments:
[1] = tested on: normal human lung fibroblasts (NHLFs); assay: bFGF-induced fibroblast proliferation; format: cell-based; conditions: 100pM bFGF, 48 hours
Outline: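 Normal human lung fibroblasts stimulated 48 h with recombinant human bFGF (100pM) plus test compound or DMSO vehicle. Proliferation measured by 3H-thymidine incorporation (counts per minute). Mean (SE) of three separate experiments.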

[2] = tested on: cord blood-derived mast cells (CBMCs); assay: recombinant SCF-mediated CBMC survival; format: cell-based, human; conditions: 4 nM rhSCF, 7 days
Outline: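 Cord blood–derived MCs, differentiated from CD133+ precursors, cultured 7 days with 4 nM rhSCF plus test compound or DMSO vehicle. Then stained with viability dye and anti-ckit APC; viable ckit-positive MCs in a fixed volume counted by flow cytometry and compared with control. Mean (SE) of three separate experiments.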

[3] = tested on: CBMCs co-cultured with NHLFs; assay: CBMC:NHLF co-culture, fibroblast-mediated MC survival and fibroblast numbers; format: cell-based, human; conditions: 10 nM, day 14
Outline: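 CBMCs and normal human lung fibroblasts were cultured alone or co-cultured at 1:1 for up to 21 days. Media lacked SCF and IL-6 and held test compound, DMSO vehicle, anti-SCF (67 nM) or goat IgG isotype (67 nM). At each time point, viability dye plus anti-ckit APC staining; viable ckit+ (MC) and ckit− (fibroblast) cells counted in a fixed volume by flow cytometry. Day-14 % inhibition vs isotype/vehicle; 3 experiments, 2 MC donors.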

[4] = tested on: CCL2 release from CBMCs; assay: rhSCF-induced CCL2 release from MCs; format: cell-based; conditions: Homo sapiens, 72 h, read-out: IC50, inhibition of CCL2 release
Outline: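 CBMCs stimulated 3 days with 4 nM rhSCF together with test compound, DMSO vehicle, anti-SCF pAb (positive control) or goat IgG isotype. CCL2 in culture supernatants quantified by MesoScale Discovery electrochemiluminescence. Mean (SE) of 3 separate experiments.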

[5] = molecular target: ckit (Homo sapiens, UniProt P10721); assay: rhSCF-mediated ckit phosphorylation in CBMCs; format: cell-based; conditions: 4 nM rhSCF, 10 min stimulation
Chain of ckit (P10721 26-976): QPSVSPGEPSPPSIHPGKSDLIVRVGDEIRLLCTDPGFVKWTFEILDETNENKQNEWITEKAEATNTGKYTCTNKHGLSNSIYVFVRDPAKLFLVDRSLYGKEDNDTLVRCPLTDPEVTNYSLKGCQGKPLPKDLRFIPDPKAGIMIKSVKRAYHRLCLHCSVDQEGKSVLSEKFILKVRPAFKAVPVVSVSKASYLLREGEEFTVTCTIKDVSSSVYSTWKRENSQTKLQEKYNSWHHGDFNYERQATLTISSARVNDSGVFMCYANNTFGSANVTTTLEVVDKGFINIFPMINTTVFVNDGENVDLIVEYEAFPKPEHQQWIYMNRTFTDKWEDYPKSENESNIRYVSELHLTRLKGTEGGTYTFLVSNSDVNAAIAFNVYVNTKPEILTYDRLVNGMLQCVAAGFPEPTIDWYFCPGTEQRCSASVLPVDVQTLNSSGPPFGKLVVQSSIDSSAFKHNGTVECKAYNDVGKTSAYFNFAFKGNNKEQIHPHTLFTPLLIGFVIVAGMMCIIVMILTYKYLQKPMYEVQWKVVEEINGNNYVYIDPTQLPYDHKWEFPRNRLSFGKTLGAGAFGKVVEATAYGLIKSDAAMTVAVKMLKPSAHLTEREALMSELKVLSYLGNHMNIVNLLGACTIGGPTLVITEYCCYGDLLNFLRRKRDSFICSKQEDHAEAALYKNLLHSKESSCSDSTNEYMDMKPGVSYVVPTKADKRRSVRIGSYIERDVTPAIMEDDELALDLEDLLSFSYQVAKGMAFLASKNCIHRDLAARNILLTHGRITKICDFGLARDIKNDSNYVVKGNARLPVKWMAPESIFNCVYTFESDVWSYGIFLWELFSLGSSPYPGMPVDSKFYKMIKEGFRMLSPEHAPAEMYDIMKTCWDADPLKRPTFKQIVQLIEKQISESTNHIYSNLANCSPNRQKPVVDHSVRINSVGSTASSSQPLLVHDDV

[6] = tested on: rat bleomycin model; assay: rat bleomycin model of lung fibrosis; format: in vivo; conditions: 60 mg/kg daily oral
Outline: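 Male CD rats, 6–8 weeks old, given intratracheal bleomycin sulphate 0.9 U/kg or saline 1 mL/kg under isoflurane on day 0. Test compound 60 mg/kg, or water vehicle, by daily oral gavage on days 0–13. Day 14: Giemsa-stained lung sections counted for MCs per lung area. H&E and Masson's trichrome images analysed for parenchymal tissue density (HDFm). Collagen proportion by trichrome image analysis, 5 sections/animal. n=5–9/group; Kruskal-Wallis.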

[7] = read-out: maximum plasma concentration achieved at steady state (cmax); 150 mg twice daily dosing; cited from earlier work

SMILES	effect on bFGF-mediated fibroblast proliferation (in words) [1]	effect on rhSCF-mediated MC survival (in words) [2]	effect on fibroblast-mediated MC survival (in words) [3]	IC50 [4] [µM]	extent of inhibition of ckit phosphorylation (in words) [5]	effect on bleomycin-induced increase in lung MCs (number per area lung) ([6]; day 0-13, read-out day 14, 60 mg/kg)	effect on collagen (col1a1) mRNA expression in lung ([6]; day 14)	effect on fibronectin (fn1) mRNA expression in lung ([6]; day 14)	effect on collagen content by Masson's trichrome (MTC) ([6]; day 14, 60 mg/kg)	effect on histamine levels in lung homogenates ([6]; day 14, 60 mg/kg)	effect on lung hydroxyproline levels ([6]; day 14, 60 mg/kg)	effect on high tissue density frequency (HDFm) in lung parenchyma ([6]; day 14, vs bleomycin vehicle control, 60 mg/kg)	Cmax [7] [nM]
Cc1ccc(=O)n(-c2ccccc2)c1 [pirfenidone]	no impact	no impact											
COC(=O)c1ccc2c(c1)NC(=O)/C2=C(\Nc1ccc(N(C)C(=O)CN2CCN(C)CC2)cc1)c1ccccc1 [nintedanib]			inhibited survival	0.0122	fully inhibited	ablated; also recorded: inhibited	no significant effect	no significant effect	trend towards decreased collagen; also recorded: not statistically significant	reduction in the levels of histamine in lung homogenates, although this did not reach statistical significance	no significant effect	significantly decreased; also recorded: inhibited	70

From paper PMC7476277 (Thorax, 2020)
